Activity calls are given as the source filed them. The calls are words filed in the database; no cut-off is given here.
Assays:
[1] = system: Rattus norvegicus; assay: Toxicity in Wistar rat assessed as GSSG level in kidney at 6 umol/100 g body weight, ip by fluorometric analysis relative to control; format: organism-based; conditions: in vivo
Outline: (§1)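 Rats dosed i.p.; tissues taken after 24 h. For GSH/GSSG, tissue homogenized in 11 volumes of 0.2 M sodium phosphate (5 mM EDTA, pH 8.0) plus 4 volumes of 25% metaphosphoric acid and centrifuged 12 000 × g, 4 °C, 30 min; supernatant read photometrically (GSH) or fluorometrically (GSSG). Lipid peroxidation products measured as TBARS in 19-volume ice-cold saline homogenates, fluorometrically.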

[2] = system: Rattus norvegicus; assay: Toxicity in Wistar rat assessed as lipidperoxidation product level in kidney at 1 umol/100 g body weight, ip by fluorometric analysis relative to control; format: organism-based; conditions: in vivo; outline: as §1
[3] = target: Amyloid-beta precursor protein (Homo sapiens) (UniProt P05067); assay: Inhibition of amyloid beta (1 to 42) aggregation (unknown origin) after 1 hr by thioflavin T fluorescence assay
Outline: (§2)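 Aβ42 stock (200 µM in DMSO) centrifuged 12,000 rpm for 10 min; supernatant used. Compound (2 µL of 0.2–4.0 mM DMSO stock) and 2 µL Aβ42 stock added to 76 µL PBS pH 7.4, incubated 1 h at room temperature. 80 µL of 5 µM ThT in 50 mM glycine-NaOH pH 8.5 then added; fluorescence read at excitation 430 nm, emission 488 nm.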

[4] = system: Rattus norvegicus; assay: Toxicity in Wistar rat assessed as GSSG level in liver at 6 umol/100 g body weight, ip by fluorometric analysis relative to control; format: organism-based; conditions: in vivo; outline: as §1
[5] = system: Rattus norvegicus; assay: Toxicity in Wistar rat assessed as lipidperoxidation product level in liver at 1 umol/100 g body weight, ip relative to control; format: organism-based; conditions: in vivo
[6] = system: Rattus norvegicus; assay: Toxicity in Wistar rat assessed as kidney weight at 1 umol/100 g body weight, ip relative to control; format: organism-based; conditions: in vivo
[7] = system: Rattus norvegicus; assay: Toxicity in Wistar rat assessed as ethylmorphine-N-demethylation activity in liver measured as formaldehyde level at 1 umol/100 g body weight, ip by photometric analysis relative to control; format: organism-based; conditions: in vivo
[8] = target: Amyloid-beta precursor protein (Homo sapiens) (UniProt P05067); assay: Inhibition of amyloid beta (1 to 42) aggregation (unknown origin) at 100 uM after 1 hr by thioflavin T fluorescence assay relative to control; outline: as §2
[9] = Induction of nitric oxide release in PBS at 100 uM at pH 7.4 after 24 hrs by Griess method in presence of rat serum; format: physicochemical; conditions: pH 7.4, 24 h
Outline: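 Test compound at 100 µM in phosphate buffer pH 7.4, alone or with 90 µL rat serum added, incubated 37 °C for 24 h. Griess reagent added, then 30 min at 37 °C with gentle shaking; absorbance read at 540 nm and blank-corrected. Nitrite quantified against an NaNO2 calibration curve and expressed as % of a theoretical 1 mol NO per mol nitrate; n = 3.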

[10] = system: Rattus norvegicus; assay: Toxicity in Wistar rat assessed as body weight at 1 umol/100 g body weight, ip relative to control; format: organism-based; conditions: in vivo
[11] = system: Rattus norvegicus; assay: Toxicity in Wistar rat assessed as brain weight at 1 umol/100 g body weight, ip relative to control; format: organism-based; conditions: in vivo
[12] = system: Rattus norvegicus; assay: Toxicity in Wistar rat assessed as GSH level in kidney at 1 umol/100 g body weight, ip by fluorometric analysis relative to control; format: organism-based; conditions: in vivo
[13] = system: Rattus norvegicus; assay: Toxicity in Wistar rat assessed as total glutathione level in kidney at 1 umol/100 g body weight, ip by fluorometric analysis relative to control; format: organism-based; conditions: in vivo; outline: as §1
[14] = system: Rattus norvegicus; assay: Toxicity in Wistar rat assessed as brain weight at 6 umol/100 g body weight, ip relative to control; format: organism-based; conditions: in vivo
[15] = system: Rattus norvegicus; assay: Toxicity in Wistar rat assessed as GSH level in brain at 6 umol/100 g body weight, ip by fluorometric analysis relative to control; format: organism-based; conditions: in vivo
[16] = system: Rattus norvegicus; assay: Toxicity in Wistar rat assessed as total glutathione level in liver at 1 umol/100 g body weight, ip by fluorometric analysis relative to control; format: organism-based; conditions: in vivo; outline: as §1
[17] = system: Rattus norvegicus; assay: Toxicity in Wistar rat assessed as total glutathione level in brain at 1 umol/100 g body weight, ip by fluorometric analysis relative to control; format: organism-based; conditions: in vivo; outline: as §1
[18] = system: Rattus norvegicus; assay: Toxicity in Wistar rat assessed as lipidperoxidation product level in kidney at 6 umol/100 g body weight, ip by fluorometric analysis relative to control; format: organism-based; conditions: in vivo; outline: as §1
[19] = system: Rattus norvegicus; assay: Toxicity in Wistar rat assessed as ethoxyresorufin-O-deethylation activity in liver measured as resorufin level at 6 umol/100 g body weight, ip by fluorometric analysis relative to control; format: organism-based; conditions: in vivo
Outline: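 Rats dosed i.p.; after 24 h, liver homogenized 1:3 w/v in 0.1 M sodium phosphate pH 7.4 and centrifuged at 9000 × g, 4 °C, 20 min. Supernatant protein determined by the Biuret method. Ethoxyresorufin-O-deethylation measured fluorometrically as resorufin formed.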

[20] = system: Rattus norvegicus; assay: Toxicity in Wistar rat assessed as total glutathione level in brain at 6 umol/100 g body weight, ip by fluorometric analysis relative to control; format: organism-based; conditions: in vivo; outline: as §1
[21] = system: Rattus norvegicus; assay: Toxicity in Wistar rat assessed as total glutathione level in kidney at 6 umol/100 g body weight, ip by fluorometric analysis relative to control; format: organism-based; conditions: in vivo; outline: as §1
[22] = system: Rattus norvegicus; assay: Toxicity in Wistar rat assessed as lipidperoxidation product level in brain at 1 umol/100 g body weight, ip by fluorometric analysis relative to control; format: organism-based; conditions: in vivo; outline: as §1
[23] = system: Rattus norvegicus; assay: Toxicity in Wistar rat assessed as total glutathione level in liver at 6 umol/100 g body weight, ip by fluorometric analysis relative to control; format: organism-based; conditions: in vivo
Outline: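 Rats were dosed, killed 24 h later, and liver and other tissues were taken. Samples were homogenized in 11 vol 0.2 M sodium phosphate (5 mM EDTA, pH 8.0) plus 4 vol 25% metaphosphoric acid, then spun at 12 000 × g, 4 °C, 30 min. GSH was read photometrically and GSSG fluorometrically in the supernatant, alongside total glutathione.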

[24] = system: Rattus norvegicus; assay: Toxicity in Wistar rat assessed as GSSG level in liver at 1 umol/100 g body weight, ip by fluorometric analysis relative to control; format: organism-based; conditions: in vivo; outline: as §1
[25] = target: Amyloid-beta precursor protein (Homo sapiens) (UniProt P05067); assay: Inhibition of amyloid beta (1 to 42) aggregation (unknown origin) at 5 uM after 1 hr by thioflavin T fluorescence assay; outline: as §2
[26] = target: Amyloid-beta precursor protein (Homo sapiens) (UniProt P05067); assay: Inhibition of amyloid beta (1 to 42) aggregation (unknown origin) at 50 uM after 6 days by atomic force microscopic analysis
Outline: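 Compound (2.5 µL of 1.0 mM) and 2.5 µL of 200 µM Aβ42 added to 45 µL PBS (20% TFE, pH 7.4); the control lacks compound. Incubated 37 °C for 6 days, then 3 µL deposited on freshly cleaved mica for 5 min, blown dry and imaged by atomic force microscopy.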

[27] = system: Rattus norvegicus; assay: Toxicity in Wistar rat assessed as ethoxycoumarin-O-deethylation activity in liver measured as 7-hydroxycoumarin level at 1 umol/100 g body weight, ip by fluorometric analysis relative to control; format: organism-based; conditions: in vivo

Sequence of Amyloid-beta precursor protein (Homo sapiens) (P05067 whole entry): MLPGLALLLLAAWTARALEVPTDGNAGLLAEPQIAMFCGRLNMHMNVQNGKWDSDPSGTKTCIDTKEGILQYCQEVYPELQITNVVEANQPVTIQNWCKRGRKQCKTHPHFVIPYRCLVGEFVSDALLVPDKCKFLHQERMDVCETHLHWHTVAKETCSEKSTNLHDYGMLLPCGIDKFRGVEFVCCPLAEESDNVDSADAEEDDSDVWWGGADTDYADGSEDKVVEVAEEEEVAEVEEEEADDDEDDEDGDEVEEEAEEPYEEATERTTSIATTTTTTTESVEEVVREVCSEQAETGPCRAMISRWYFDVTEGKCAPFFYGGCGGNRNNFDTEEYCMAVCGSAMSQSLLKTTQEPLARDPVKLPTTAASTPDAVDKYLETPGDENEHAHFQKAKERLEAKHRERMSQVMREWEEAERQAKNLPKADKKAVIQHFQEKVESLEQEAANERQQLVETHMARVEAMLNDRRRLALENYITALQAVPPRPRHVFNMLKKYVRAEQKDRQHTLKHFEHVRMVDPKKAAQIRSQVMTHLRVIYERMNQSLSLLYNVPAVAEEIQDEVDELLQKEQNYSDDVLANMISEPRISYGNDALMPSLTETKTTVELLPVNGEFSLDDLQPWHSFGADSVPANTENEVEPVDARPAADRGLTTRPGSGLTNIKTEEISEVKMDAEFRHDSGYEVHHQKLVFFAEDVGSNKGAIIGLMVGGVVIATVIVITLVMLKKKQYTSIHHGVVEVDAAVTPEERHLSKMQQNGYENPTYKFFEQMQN

Which Activity [1] does the source give for `COc1ccc2c(c1)oc1cccc(CN(C(=O)CCO[N+](=O)[O-])C(C)C)c12` here?
Its Activity is 159 µg/g.

What about the Activity [2] of the same compound?
Its Activity is 93.2 nmol/g.

And the inhibition [3]?
Its inhibition is “Dose-dependent effect”.

And the Activity [4]?
Its Activity is 418 µg/g.

What about the Activity [5] of the same compound?
The Activity was 57.7 nmol/g.

What about the Activity [6] of the same compound?
Its Activity is 0.93 g.

What about the Activity [7] of the same compound?
The Activity was 0.48 nmol/mg/min.

And the inhibition [8]?
The inhibition was 25%.

What about the Activity [9] of the same compound?
The Activity was “Active”.

And the Activity [10]?
Its Activity is 264 g.

What about the Activity [11] of the same compound?
The Activity was 1.95 g.

And the Activity [12]?
The Activity was 1462 µg/g.

And the Activity [13]?
Its Activity is 1783 µg/g.

And the Activity [14]?
The Activity was 1.87 g.

And the Activity [15]?
Its Activity is 672 µg/g.

What about the Activity [16] of the same compound?
Its Activity is 3365 µg/g.

And the Activity [17]?
The Activity was 814 µg/g.

What about the Activity [18] of the same compound?
The Activity was 96.2 nmol/g.

What about the Activity [19] of the same compound?
Its Activity is 121 pmol/mg/min.

And the Activity [20]?
The Activity was 830 µg/g.

What about the Activity [21] of the same compound?
The Activity was 1800 µg/g.

And the Activity [22]?
Its Activity is 160 nmol/g.

And the Activity [23]?
The Activity was 3320 µg/g.

And the Activity [24]?
Its Activity is 411 µg/g.

And the inhibition [25]?
The inhibition was “inactive”.

And the inhibition [26]?
Its inhibition is “Active”.

And the Activity [27]?
The Activity was 187 pmol/mg/min.

From ChEMBL document CHEMBL3124940, “Design, synthesis and biological evaluation of D-ring opened galantamine analogs as multifunctional anti-Alzheimer agents” (Eur J Med Chem, 2014)
